# Reference: publication PMC5160999 (ChemMedChem, 2016)
# Where two headings read alike, the source gives them in different places.
# Key:
# B. subtilis = B. subtilis growth inhibition assay; assay type: cell-based; conditions: Bacillus subtilis, read-out: IC50 B. subtilis
# In short: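 B. subtilis ATCC 6051 grown overnight in LB and diluted 1000-fold in fresh LB. Test compound added as a 3-fold series from 1 mm to 46 nm. Incubated overnight at 37°C with shaking at 200 RPM; inhibition read from OD600.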
# HsFPPS = biological target: T1, HsFPPS (Homo sapiens, UniProt P14324); assay: HsFPPS inhibition, phosphate release assay; assay type: biochemical, H. sapiens
# T1 sequence (P14324 1-419): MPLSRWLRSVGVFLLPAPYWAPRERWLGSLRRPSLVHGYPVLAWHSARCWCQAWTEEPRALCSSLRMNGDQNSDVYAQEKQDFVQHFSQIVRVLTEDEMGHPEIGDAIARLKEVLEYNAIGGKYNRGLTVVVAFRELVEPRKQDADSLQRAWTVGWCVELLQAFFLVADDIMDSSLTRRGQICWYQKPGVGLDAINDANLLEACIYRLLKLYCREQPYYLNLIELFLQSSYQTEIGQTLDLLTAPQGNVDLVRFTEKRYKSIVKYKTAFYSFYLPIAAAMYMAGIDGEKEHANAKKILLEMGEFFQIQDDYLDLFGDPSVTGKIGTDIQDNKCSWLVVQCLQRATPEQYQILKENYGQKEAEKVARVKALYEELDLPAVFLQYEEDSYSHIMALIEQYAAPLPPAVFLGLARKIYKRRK
# P. aeruginosa (PA01) = assay: P. aeruginosa growth inhibition assay; assay type: cell-based; conditions: Pseudomonas aeruginosa
# In short: (§1)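 Strains: A. baumannii ATCC 19606, K. pneumoniae ATCC 27736 and P. aeruginosa PA01, grown overnight in cation-adjusted Mueller-Hinton broth. Cultures diluted 1000-fold in fresh broth, with test compound as a 3-fold series from 1 mm to 46 nm. Incubated overnight at 37°C, 200 RPM; OD600 read. Rescue arm: farnesol 200 μm in the medium. Duplicate experiments, mean±SD.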
# P. aeruginosa = assay: Synergy/antagonism two-drug combination assay, P. aeruginosa; assay type: cell-based
# [1] = tested on: S. aureus (Newman strain); assay: S. aureus growth inhibition assay; assay type: cell-based; conditions: Staphylococcus aureus, read-out: IC50 S. aureus
# In short: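 S. aureus Newman grown overnight in tryptic soy broth, then diluted 1000-fold in fresh medium. Test compound dosed as a 3-fold series from 1 mm to 46 nm. Incubated at 37°C, 200 RPM, overnight; growth read as OD600.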
# [2] = tested on: E. coli BL21(DE3) with PaFPPS overexpression; assay: Growth inhibition of E. coli overexpressing PaFPPS; assay type: cell-based; conditions: Escherichia coli
# EcFPPS = EcFPPS (Escherichia coli, UniProt P22939); assay: EcFPPS inhibition, phosphate release assay; assay type: biochemical, E. coli
# Chain of EcFPPS (P22939 whole entry): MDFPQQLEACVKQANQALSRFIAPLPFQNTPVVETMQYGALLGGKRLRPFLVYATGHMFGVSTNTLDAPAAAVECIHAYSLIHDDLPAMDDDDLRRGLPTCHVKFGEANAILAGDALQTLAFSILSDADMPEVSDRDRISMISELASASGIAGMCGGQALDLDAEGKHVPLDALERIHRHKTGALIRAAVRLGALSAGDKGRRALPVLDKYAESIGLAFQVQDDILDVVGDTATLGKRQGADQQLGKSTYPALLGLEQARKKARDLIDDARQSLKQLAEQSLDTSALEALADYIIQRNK
# In short: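 Purified recombinant FPPS (25 ng) preincubated with test compound for 10 min at room temperature in pH 7.0 buffer (10 mm HEPES, 150 mm NaCl, 5 mm MgCl2). Compound diluted from 1 mm to 1 nm. Reaction started with 50 μm GPP, 50 μm IPP, purine nucleoside phosphorylase, inorganic phosphatase and ~600 μm MESG.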
# K. pneumoniae [3] = assay: K. pneumoniae growth inhibition assay; assay type: cell-based; conditions: Klebsiella pneumoniae
# In short: as §1
# [4] = tested on: E. coli, A. baumannii, K. pneumoniae and P. aeruginosa; assay: Synergy of 11 with fosmidomycin, mean over four Gram-negative bacteria; assay type: cell-based
# M. smegmatis = M. smegmatis growth inhibition; assay type: cell-based, Mycobacterium smegmatis
# E. coli [5] = assay: Synergy/antagonism two-drug combination assay, E. coli; assay type: cell-based
# [6] = biological target: T2, human geranylgeranyl diphosphate synthase (HsGGPPS) (Homo sapiens, UniProt O95749); assay: HsGGPPS inhibition; assay type: biochemical
# T2 sequence (O95749 1-300): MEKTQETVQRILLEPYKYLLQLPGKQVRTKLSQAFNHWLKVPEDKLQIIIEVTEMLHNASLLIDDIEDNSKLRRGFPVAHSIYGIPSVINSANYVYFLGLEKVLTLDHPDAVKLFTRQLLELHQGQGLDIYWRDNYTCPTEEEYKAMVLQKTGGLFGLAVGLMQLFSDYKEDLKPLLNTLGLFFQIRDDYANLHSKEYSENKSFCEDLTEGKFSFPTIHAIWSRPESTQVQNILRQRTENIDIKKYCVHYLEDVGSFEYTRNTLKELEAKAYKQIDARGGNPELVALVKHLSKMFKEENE
# HEK293 = HEK293 toxicity assay; assay type: cell-based; conditions: Homo sapiens, HEK293, read-out: IC50 HEK293
# K. pneumoniae [7] = assay: Synergy/antagonism two-drug combination assay, K. pneumoniae; assay type: cell-based
# SmFPPS = SmFPPS (Schistosoma mansoni, UniProt G4VEL6); assay: SmFPPS inhibition, phosphate release assay; assay type: biochemical
# In short: (§2)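 Purified enzyme (25 ng) preincubated with inhibitor for 10 min at room temperature in pH 7.0 buffer (10 mM HEPES, 150 mM NaCl, 5 mM MgCl2). Inhibitor stocks were 10 mM in DMSO or basic water, serially diluted from 1 mM to 1 nM. Reaction mix: 50 μM GPP, 50 μM IPP, purine nucleoside phosphorylase, inorganic phosphatase, ~600 μM MESG.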
# E. coli [8] = assay: E. coli growth inhibition assay; assay type: cell-based; conditions: Escherichia coli
# In short: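 E. coli K-12 or BL21(DE3). Overnight starter culture diluted 1000-fold and grown to OD600 ~0.3, then diluted 500-fold into LB. Test compound added as a 3-fold series from 1 mm to 46 nm. Incubated 12 h at 37°C with shaking at 200 RPM; growth read as A600. IC50 by nonlinear regression. Rescue arm: farnesol 200 μm in the medium. Duplicate experiments, mean±SD.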
# A. baumannii [9] = assay: A. baumannii growth inhibition assay; assay type: cell-based; conditions: Acinetobacter baumannii
# In short: as §1
# TbFPPS = TbFPPS (Trypanosoma brucei, UniProt Q86C09); assay: TbFPPS inhibition, phosphate release assay; assay type: biochemical
# In short: as §2
# [10] = tested on: E. coli, P. aeruginosa, K. pneumoniae and A. baumannii; assay: Growth inhibition, four Gram-negative bacteria taken together; assay type: cell-based; conditions: read-out: IC50, activity against all four Gram-negatives
# PaFPPS = PaFPPS (Pseudomonas aeruginosa, UniProt Q9HWY4); assay: PaFPPS inhibition, phosphate release assay; assay type: biochemical
# In short: as §2
# A. baumannii [11] = assay: Synergy/antagonism two-drug combination assay, A. baumannii; assay type: cell-based
# [12] = P. aeruginosa, combination of 11 with fosmidomycin
# [13] = E. coli, combination of 11 with fosmidomycin
# [14] = K. pneumoniae, combination of 11 with fosmidomycin
# [15] = A. baumannii, combination of 11 with fosmidomycin
structure (smiles),measurement,setting,value
"O=P([O-])(O)C(C[n+]1ccn(CCCc2ccc(F)c(F)c2)c1)P(=O)(O)O (stereo not shown) [compound 11, Hydrogen (2-(3-(3-(3,4-difluorophenyl)propyl)-1H-imidazol-3-ium-1-yl)-1-phosphonoethyl) phosphonate]",IC50,B. subtilis,39 ± 13 µg/mL
same,IC50,HsFPPS,65 ± 12 nM
same,IC50,P. aeruginosa (PA01); read-out: IC50 P. aeruginosa,3.5 ± 0.78 µg/mL
same,IC50,P. aeruginosa (PA01); read-out: IC50 with RA,23 ± 7.8 µg/mL
same,IC50,P. aeruginosa (PA01); read-out: IC50 without RA,3.5 ± 0.78 µg/mL
same,FIC,P. aeruginosa; [12],0.27 ± 0.057
same,FIC Index,P. aeruginosa; [12],0.44 ± 0.12
same,MIC,P. aeruginosa; Pseudomonas aeruginosa,10 µg/mL
same,IC50,[1],> 100 µg/mL
same,IC50,"[2]; BL21-DE3, read-out: IC50 with RA",19 ± 2.4 µg/mL
same,IC50,"[2]; BL21-DE3, read-out: IC50 without RA",1.6 ± 0.35 µg/mL
same,IC50,EcFPPS,120 ± 25 nM
same,IC50,K. pneumoniae [3]; read-out: IC50 K. pneumoniae,2.3 ± 0.49 µg/mL
same,IC50,K. pneumoniae [3]; read-out: IC50 with RA,13 ± 1.8 µg/mL
same,IC50,K. pneumoniae [3]; read-out: IC50 without RA,2.3 ± 0.49 µg/mL
same,mean FICI,[4],0.42 ± 0.17
same,IC50,"M. smegmatis; Mycolicibacterium smegmatis, read-out: IC50 M. smegmatis, cell growth inhibition",~7 µg/mL
same,IC50 M. smegmatis,M. smegmatis; cell growth inhibition,6.8 ± 3.0 µg/mL
same,FICI,"E. coli [5]; E. coli cell growth, combination of 32 and 11",0.31 ± 0.099
same,FIC,E. coli [5]; [13],0.24 ± 0.023
same,FIC Index,E. coli [5]; [13],0.39 ± 0.15
same,MIC,E. coli [5]; Escherichia coli,6 µg/mL
same,IC50,[6],390 ± 73 nM
same,IC50,HEK293,27 ± 4 µg/mL
same,FIC,K. pneumoniae [7]; [14],0.097 ± 0.012
same,FIC Index,K. pneumoniae [7]; [14],0.22 ± 0.026
same,MIC,K. pneumoniae [7]; Klebsiella pneumoniae,6 µg/mL
same,IC50,SmFPPS,570 ± 110 nM
same,IC50,E. coli [8]; read-out: IC50 E. coli,2.1 ± 0.57 µg/mL
same,IC50,E. coli [8]; read-out: IC50 with RA,19 ± 4.1 µg/mL
same,IC50,E. coli [8]; read-out: IC50 without RA,2.1 ± 0.57 µg/mL
same,IC50,A. baumannii [9]; read-out: IC50 A. baumannii,2.8 ± 0.7 µg/mL
same,IC50,A. baumannii [9]; read-out: IC50 with RA,18 ± 4.9 µg/mL
same,IC50,A. baumannii [9]; read-out: IC50 without RA,2.8 ± 0.7 µg/mL
same,IC50,TbFPPS,120 ± 26 nM
same,IC50,[10],1 to 4 µg/mL
same,IC50,PaFPPS,320 ± 68 nM
same,FIC,A. baumannii [11]; [15],0.37 ± 0.17
same,FIC Index,A. baumannii [11]; [15],0.64 ± 0.23
same,MIC,A. baumannii [11]; Acinetobacter baumannii,6 µg/mL
